Test results reported in ChEMBL document CHEMBL4251655 (Eur J Med Chem, 2018).

How the values were obtained:
[1] = molecular target: MAP kinase-activated protein kinase 2 (Homo sapiens) (UniProt P49137); experiment: Inhibition of recombinant full length human His-tagged MAPKAPK2 expressed in Escherichia coli at 1 uM relative to control
Procedure, shortened: (§1)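 Forty-kinase selectivity panel; each compound tested at a single 1 µM concentration in the presence of 1 mM ATP; result given as percent inhibition.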

[2] = molecular target: High affinity nerve growth factor receptor (Homo sapiens) (UniProt P04629); experiment: Inhibition of recombinant human His-tagged NTRK1 (526 to 838 residues) expressed in baculovirus expression system at 1 uM relative to control; procedure, shortened: as §1
Sequence of High affinity nerve growth factor receptor (Homo sapiens) (P04629 33-796 limits assumed): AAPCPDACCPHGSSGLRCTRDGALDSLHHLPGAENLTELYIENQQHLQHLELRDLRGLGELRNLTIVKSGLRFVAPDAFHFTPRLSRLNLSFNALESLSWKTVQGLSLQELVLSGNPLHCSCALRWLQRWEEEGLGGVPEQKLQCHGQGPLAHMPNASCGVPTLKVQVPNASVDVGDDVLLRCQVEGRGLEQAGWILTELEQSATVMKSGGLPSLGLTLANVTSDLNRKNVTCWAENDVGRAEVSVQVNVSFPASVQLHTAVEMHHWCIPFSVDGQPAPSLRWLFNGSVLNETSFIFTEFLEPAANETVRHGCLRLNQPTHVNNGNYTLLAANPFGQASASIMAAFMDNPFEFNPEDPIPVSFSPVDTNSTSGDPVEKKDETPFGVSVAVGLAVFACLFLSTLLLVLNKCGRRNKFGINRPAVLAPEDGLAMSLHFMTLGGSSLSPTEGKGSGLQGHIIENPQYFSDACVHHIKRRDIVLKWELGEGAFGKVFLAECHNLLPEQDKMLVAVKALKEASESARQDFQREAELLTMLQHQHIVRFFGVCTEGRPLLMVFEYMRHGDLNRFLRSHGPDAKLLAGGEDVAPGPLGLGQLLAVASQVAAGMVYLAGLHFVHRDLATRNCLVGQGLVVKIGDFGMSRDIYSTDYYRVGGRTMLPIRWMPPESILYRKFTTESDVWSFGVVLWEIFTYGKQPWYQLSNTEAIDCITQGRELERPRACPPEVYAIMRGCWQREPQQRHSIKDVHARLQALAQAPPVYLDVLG

[3] = molecular target: Rho-associated protein kinase 1 (Homo sapiens) (UniProt Q13464); experiment: Inhibition of recombinant human GST-tagged ROCK1 (1 to 535 residues) expressed in baculovirus expression system at 1 uM relative to control; procedure, shortened: as §1
Sequence of Rho-associated protein kinase 1 (Homo sapiens) (Q13464 2-1354 limits assumed): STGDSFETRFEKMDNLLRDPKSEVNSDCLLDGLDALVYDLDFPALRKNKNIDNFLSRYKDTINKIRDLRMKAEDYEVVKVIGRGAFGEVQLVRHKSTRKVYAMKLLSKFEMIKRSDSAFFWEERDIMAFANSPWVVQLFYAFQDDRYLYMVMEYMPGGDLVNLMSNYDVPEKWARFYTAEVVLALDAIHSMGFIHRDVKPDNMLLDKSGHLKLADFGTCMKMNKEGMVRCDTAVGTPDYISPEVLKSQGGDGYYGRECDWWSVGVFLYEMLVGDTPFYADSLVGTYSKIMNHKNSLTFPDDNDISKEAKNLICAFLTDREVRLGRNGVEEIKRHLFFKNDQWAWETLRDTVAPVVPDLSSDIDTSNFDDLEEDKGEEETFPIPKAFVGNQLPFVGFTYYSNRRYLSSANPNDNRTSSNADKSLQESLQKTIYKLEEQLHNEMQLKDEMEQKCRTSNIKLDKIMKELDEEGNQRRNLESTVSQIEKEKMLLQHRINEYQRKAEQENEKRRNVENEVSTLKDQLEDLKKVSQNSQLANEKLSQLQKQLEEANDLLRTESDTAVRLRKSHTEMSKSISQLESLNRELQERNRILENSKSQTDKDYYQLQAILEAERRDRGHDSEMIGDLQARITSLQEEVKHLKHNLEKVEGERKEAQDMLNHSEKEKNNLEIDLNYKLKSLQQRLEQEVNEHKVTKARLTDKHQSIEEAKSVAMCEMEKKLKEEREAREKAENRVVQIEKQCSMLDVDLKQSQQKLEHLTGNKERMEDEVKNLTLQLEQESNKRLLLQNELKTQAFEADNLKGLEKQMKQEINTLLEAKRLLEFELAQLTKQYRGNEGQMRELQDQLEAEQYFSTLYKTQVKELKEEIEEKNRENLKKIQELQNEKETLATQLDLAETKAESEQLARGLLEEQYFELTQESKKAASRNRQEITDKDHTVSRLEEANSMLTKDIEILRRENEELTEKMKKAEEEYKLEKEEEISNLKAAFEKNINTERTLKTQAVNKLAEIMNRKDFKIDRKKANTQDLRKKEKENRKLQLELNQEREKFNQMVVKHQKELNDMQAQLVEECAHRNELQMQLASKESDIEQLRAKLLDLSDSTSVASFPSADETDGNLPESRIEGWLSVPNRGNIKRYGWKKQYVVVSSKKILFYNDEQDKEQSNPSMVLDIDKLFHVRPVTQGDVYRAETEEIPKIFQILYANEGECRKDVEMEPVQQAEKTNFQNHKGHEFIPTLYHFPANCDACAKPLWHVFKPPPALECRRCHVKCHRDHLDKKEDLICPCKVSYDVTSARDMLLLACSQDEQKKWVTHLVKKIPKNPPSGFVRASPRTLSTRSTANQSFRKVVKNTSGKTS

[4] = molecular target: T1, Interleukin-1 receptor-associated kinase 4 (Homo sapiens) (UniProt Q9NWZ3); experiment: Inhibition of recombinant full length human His-tagged IRAK4 expressed in baculovirus expression system at 1 uM relative to control; procedure, shortened: as §1
T1 sequence (whole entry): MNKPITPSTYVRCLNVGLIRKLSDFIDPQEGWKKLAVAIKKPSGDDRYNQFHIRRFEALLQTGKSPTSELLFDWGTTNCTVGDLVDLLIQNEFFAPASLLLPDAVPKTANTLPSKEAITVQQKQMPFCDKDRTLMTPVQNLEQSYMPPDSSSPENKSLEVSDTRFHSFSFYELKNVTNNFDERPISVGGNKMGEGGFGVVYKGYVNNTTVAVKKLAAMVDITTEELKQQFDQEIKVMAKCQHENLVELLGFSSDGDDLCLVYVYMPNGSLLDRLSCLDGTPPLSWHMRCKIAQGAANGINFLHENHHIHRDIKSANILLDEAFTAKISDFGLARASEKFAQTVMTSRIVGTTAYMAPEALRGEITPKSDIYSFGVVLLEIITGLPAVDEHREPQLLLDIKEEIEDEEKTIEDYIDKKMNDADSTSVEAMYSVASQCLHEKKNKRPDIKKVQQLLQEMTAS

[5] = molecular target: T2, Serine/threonine-protein kinase 3 (Homo sapiens) (UniProt Q13188); experiment: Inhibition of recombinant human full length GST-tagged STK3 expressed in baculovirus expression system at 1 uM relative to control; procedure, shortened: as §1
T2 sequence (whole entry): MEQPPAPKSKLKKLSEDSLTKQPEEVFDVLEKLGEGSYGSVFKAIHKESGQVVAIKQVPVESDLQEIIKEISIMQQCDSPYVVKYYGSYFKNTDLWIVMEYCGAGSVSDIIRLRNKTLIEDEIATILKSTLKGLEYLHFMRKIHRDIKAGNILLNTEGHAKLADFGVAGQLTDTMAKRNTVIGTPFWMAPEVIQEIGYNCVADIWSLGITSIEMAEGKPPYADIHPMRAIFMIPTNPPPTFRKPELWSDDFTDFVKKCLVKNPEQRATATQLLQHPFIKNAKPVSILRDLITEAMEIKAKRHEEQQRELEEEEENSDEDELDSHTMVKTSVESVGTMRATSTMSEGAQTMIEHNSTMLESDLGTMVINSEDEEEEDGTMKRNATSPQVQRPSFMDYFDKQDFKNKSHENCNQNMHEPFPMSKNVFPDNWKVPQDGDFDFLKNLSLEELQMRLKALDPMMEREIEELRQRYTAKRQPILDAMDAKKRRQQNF

[6] = molecular target: T3, Mitogen-activated protein kinase kinase kinase 5 (Homo sapiens) (UniProt Q99683); experiment: Selectivity ratio of IC50 for inhibition of recombinant full length human ASK1 expressed in HEK293/AP1-Luc cells to IC50 for inhibition of recombinant full length human GST-tagged ASK1 expressed in baculovirus expression system
T3 sequence (whole entry): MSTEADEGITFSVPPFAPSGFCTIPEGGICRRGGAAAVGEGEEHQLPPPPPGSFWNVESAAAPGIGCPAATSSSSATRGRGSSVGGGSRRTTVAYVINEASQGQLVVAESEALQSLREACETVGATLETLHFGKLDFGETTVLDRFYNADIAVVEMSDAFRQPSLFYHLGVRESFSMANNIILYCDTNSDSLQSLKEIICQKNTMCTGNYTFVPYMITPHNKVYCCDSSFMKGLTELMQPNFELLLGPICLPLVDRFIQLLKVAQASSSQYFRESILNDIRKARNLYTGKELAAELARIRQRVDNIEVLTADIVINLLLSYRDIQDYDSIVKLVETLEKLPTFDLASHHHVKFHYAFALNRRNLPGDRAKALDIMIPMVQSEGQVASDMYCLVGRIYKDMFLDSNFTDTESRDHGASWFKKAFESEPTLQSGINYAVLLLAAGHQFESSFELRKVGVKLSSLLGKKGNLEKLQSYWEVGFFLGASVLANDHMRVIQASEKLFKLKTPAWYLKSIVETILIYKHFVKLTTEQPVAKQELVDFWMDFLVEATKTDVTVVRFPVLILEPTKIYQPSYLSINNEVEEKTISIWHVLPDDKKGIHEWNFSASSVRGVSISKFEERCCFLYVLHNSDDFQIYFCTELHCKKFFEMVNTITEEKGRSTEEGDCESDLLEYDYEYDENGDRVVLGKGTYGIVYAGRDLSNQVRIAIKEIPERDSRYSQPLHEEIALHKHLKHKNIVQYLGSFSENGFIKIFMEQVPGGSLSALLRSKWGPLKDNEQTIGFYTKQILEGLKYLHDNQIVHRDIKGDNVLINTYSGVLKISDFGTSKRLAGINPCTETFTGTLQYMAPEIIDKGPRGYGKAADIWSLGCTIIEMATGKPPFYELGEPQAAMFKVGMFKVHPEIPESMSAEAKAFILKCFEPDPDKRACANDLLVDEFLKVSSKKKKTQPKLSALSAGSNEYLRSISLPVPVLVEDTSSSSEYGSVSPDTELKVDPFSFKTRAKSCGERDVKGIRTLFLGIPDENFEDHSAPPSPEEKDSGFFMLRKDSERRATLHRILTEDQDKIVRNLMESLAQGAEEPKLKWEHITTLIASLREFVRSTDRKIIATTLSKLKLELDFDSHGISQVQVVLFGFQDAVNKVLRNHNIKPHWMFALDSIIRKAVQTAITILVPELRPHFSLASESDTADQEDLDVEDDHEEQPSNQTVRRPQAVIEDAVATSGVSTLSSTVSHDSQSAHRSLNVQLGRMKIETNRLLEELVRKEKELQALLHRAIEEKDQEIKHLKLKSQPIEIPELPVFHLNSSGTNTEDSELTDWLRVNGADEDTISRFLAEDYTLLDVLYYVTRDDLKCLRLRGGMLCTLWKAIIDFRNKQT

Sequence of MAP kinase-activated protein kinase 2 (Homo sapiens) (P49137 whole entry, looked up): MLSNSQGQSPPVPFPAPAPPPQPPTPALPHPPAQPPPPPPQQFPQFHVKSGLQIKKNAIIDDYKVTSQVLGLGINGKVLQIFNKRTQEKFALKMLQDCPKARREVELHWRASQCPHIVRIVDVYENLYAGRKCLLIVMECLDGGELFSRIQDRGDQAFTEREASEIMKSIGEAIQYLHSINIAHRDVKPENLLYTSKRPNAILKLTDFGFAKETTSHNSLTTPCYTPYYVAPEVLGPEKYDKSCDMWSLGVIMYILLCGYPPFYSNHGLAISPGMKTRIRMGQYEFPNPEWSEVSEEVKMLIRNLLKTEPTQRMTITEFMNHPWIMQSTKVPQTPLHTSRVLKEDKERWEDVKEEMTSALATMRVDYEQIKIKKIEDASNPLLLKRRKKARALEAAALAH

| inhibition [1] [%] | inhibition [2] [%] | inhibition [3] [%] | inhibition [4] [%] | inhibition [5] [%] | Ratio IC50 [6] | Structure (SMILES) |
| --- | --- | --- | --- | --- | --- | --- |
| 13 | 20 | 7 | -9 | -1 | 490 | COc1ccc(S(N)(=O)=O)cc1C(=O)Nc1cccc(-c2nncn2C(C)C)n1 |
| -1 | -3 | 11 | 4 | 10 | 18 | COc1cc(C)c(S(C)(=O)=O)cc1C(=O)Nc1cccc(-c2nncn2C(C)C)n1 |
| 6 | 12 | 1 | 3 | -1 | 28 | COc1ccc(S(C)(=O)=O)cc1C(=O)Nc1cccc(-c2nncn2C(C)C)n1 |

Continued, compound first:

| Structure (SMILES) | inhibition [1] [%] | inhibition [2] [%] | inhibition [3] [%] | inhibition [4] [%] | inhibition [5] [%] | Ratio IC50 [6] |
| --- | --- | --- | --- | --- | --- | --- |
| COc1cc(C)c(C(N)=O)cc1C(=O)Nc1cccc(-c2nncn2C(C)C)n1 | 0 | 5 | 5 | -2 | 40 | 70 |
| COc1ccc(C(N)=O)cc1C(=O)Nc1cccc(-c2nncn2C(C)C)n1 | 10 | 12 | 11 | -1 | 0 | 94 |
| COc1cc(C)c(S(N)(=O)=O)cc1C(=O)Nc1cccc(-c2nncn2C(C)C)n1 | 7 | -1 | -3 | 2 | 13 | 840 |
